Test results published in ChEMBL document CHEMBL4011622, “The Structure-Activity Relationship of a Tetrahydroisoquinoline Class of N-Methyl-d-Aspartate Receptor Modulators that Potentiates GluN2B-Containing N-Methyl-d-Aspartate Receptors” (J Med Chem, 2017).

Target: T1, Ionotropic glutamate receptor NMDA 1/2D (Rattus norvegicus) (UniProt P35439+Q62645)
Assay: Positive allosteric modulation of recombinant rat GluN1/GluN2D receptor expressed in xenopus laevis oocyte assessed as compound concentration required to show two fold increase in glutamate and glycine-induced current response at holding potential -40mV by two electrode voltage clamp method

| SMILES | CD |
| --- | --- |
| COc1ccc(OCC2c3ccc(OC(C)C)cc3CCN2C(=S)c2cccc(F)c2)cc1 (stereo not given) | 4.2 µM |
| COc1ccc(OCC2c3ccc(OC(C)C)cc3CCN2C(=S)c2cccc(Cl)c2)cc1 (stereo not given) | 0.8 µM |
| COc1ccc(OC[C@@H]2c3ccc(OC(C)C)cc3CCN2C(=S)c2cccc(Cl)c2)cc1 | 0.5 µM |
| COc1ccc(OC[C@H]2c3ccc(OC(C)C)cc3CCN2C(=S)c2cccc(Cl)c2)cc1 | 4.9 µM |
| COc1ccc(OC[C@H]2c3ccc(OC(C)C)cc3CCN2C(=O)c2cccc(Cl)c2)cc1 | 1 µM |
| COc1ccc(OC[C@@H]2c3ccc(OC(C)C)cc3CCN2C(=O)c2cccc(Cl)c2)cc1 | 4.4 µM |

Target: Ionotropic glutamate receptor NMDA 1/2D (Rattus norvegicus, UniProt P35439+Q62645)
Assay: Positive allosteric modulation of recombinant rat GluN1/GluN2D receptor expressed in xenopus laevis oocyte assessed as potentiation of glutamate and glycine-induced current response at holding potential -40mV by two electrode voltage clamp method
Procedure, shortened: (§1)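 Two-electrode voltage clamp at -40 mV, 23°C, pH 7.4 Ba²⁺ recording solution, on Xenopus oocytes expressing rat NMDA receptors. Currents were evoked by 100 µM glutamate plus 30 µM glycine, with compound co-applied (DMSO 0.05–0.5% final). Each compound used at least 4 oocytes from at least 2 frogs.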

| SMILES | EC50 |
| --- | --- |
| COc1ccc(OCC2c3ccc(OC(C)C)cc3CCN2C(=S)c2cccc(F)c2)cc1 (stereo not given) | 1100 nM |
| COc1ccc(OCC2c3ccc(OC(C)C)cc3CCN2C(=S)c2cccc(Cl)c2)cc1 (stereo not given) | 430 nM |
| COc1ccc(OC[C@@H]2c3ccc(OC(C)C)cc3CCN2C(=S)c2cccc(Cl)c2)cc1 | 480 nM |
| CCOc1ccc(OCC2c3ccc(OC(C)C)cc3CCN2C(=S)c2cccc(Cl)c2)cc1 (stereo not given) | 1600 nM |
| COc1ccc(OC[C@H]2c3ccc(OC(C)C)cc3CCN2C(=S)c2cccc(Cl)c2)cc1 | 2000 nM |
| COc1ccc(OC[C@@H]2c3ccc(OC(C)C)cc3CCN2C(=O)c2cccc(Cl)c2)cc1 | 3800 nM |

Target: T2, Glutamate NMDA receptor; Grin1/Grin2b (Rattus norvegicus) (UniProt P35439+Q00960)
Assay: Positive allosteric modulation of recombinant rat GluN1/GluN2B receptor expressed in xenopus laevis oocyte assessed as potentiation of glutamate and glycine-induced current response at 30 uM at holding potential -40mV by two electrode voltage clamp method relative to control
Procedure, shortened: as §1, with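 “final). […]” for “final).”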

| SMILES | Emax |
| --- | --- |
| COc1ccc(OCC2c3ccc(OC(C)C)cc3CCN2C(=S)c2cccc(F)c2)cc1 (stereo not given) | 259% |
| COc1ccc(OCC2c3ccc(OC(C)C)cc3CCN2C(=S)c2cccc(Cl)c2)cc1 (stereo not given) | 213% |
| COc1ccc(OC[C@@H]2c3ccc(OC(C)C)cc3CCN2C(=S)c2cccc(Cl)c2)cc1 | 214% |
| CCOc1ccc(OCC2c3ccc(OC(C)C)cc3CCN2C(=S)c2cccc(Cl)c2)cc1 (stereo not given) | 172% |
| COc1ccc(OC[C@@H]2c3ccc(OC(C)C)cc3CCN2C(=O)c2cccc(Cl)c2)cc1 | 276% |

Target: T2, Glutamate NMDA receptor; Grin1/Grin2b (Rattus norvegicus)
Assay: Positive allosteric modulation of recombinant rat GluN1/GluN2B receptor expressed in xenopus laevis oocyte assessed as potentiation of glutamate-induced current response at 30 uM at holding potential -40mV by two electrode voltage clamp method

| SMILES | Activity |
| --- | --- |
| COc1ccc(OC[C@H]2c3ccc(OC(C)C)cc3CCN2C(=S)c2cccc(Cl)c2)cc1 | 105% |
| COc1ccc(OC[C@H]2c3ccc(OC(C)C)cc3CCN2C(=O)c2cccc(Cl)c2)cc1 | 101% |

Test system: not listed separately
Assay: Drug metabolism in human liver microsomes assessed as P450 mediated drug metabolite formation by measuring parent compound half life at […] by LC/MS/MS analysis
Format: ADME

| SMILES | t1/2 |
| --- | --- |
| COc1ccc(OCC2c3ccc(OC(C)C)cc3CCN2C(=S)c2cccc(Cl)c2)cc1 (stereo not given) | 29 min |

Target: Glutamate NMDA receptor; Grin1/Grin2b (Rattus norvegicus, UniProt P35439+Q00960)
Assay: Positive allosteric modulation of recombinant rat GluN1/GluN2B receptor expressed in xenopus laevis oocyte assessed as potentiation of glutamate and glycine-induced current response at holding potential -40mV by two electrode voltage clamp method
Procedure, shortened: as §1

| SMILES | EC50 |
| --- | --- |
| COc1ccc(OCC2c3ccc(OC(C)C)cc3CCN2C(=S)c2cccc(F)c2)cc1 (stereo not given) | 1400 nM |
| COc1ccc(OCC2c3ccc(OC(C)C)cc3CCN2C(=S)c2cccc(Cl)c2)cc1 (stereo not given) | 490 nM |
| COc1ccc(OC[C@@H]2c3ccc(OC(C)C)cc3CCN2C(=S)c2cccc(Cl)c2)cc1 | 320 nM |
| CCOc1ccc(OCC2c3ccc(OC(C)C)cc3CCN2C(=S)c2cccc(Cl)c2)cc1 (stereo not given) | 400 nM |

Target: T1, Ionotropic glutamate receptor NMDA 1/2D (Rattus norvegicus)
Assay: Positive allosteric modulation of recombinant rat GluN1/GluN2D receptor expressed in xenopus laevis oocyte assessed as potentiation of glutamate and glycine-induced current response at 30 uM at holding potential -40mV by two electrode voltage clamp method relative to control
Procedure, shortened: as §1

| SMILES | Emax |
| --- | --- |
| COc1ccc(OCC2c3ccc(OC(C)C)cc3CCN2C(=S)c2cccc(F)c2)cc1 (stereo not given) | 208% |
| COc1ccc(OCC2c3ccc(OC(C)C)cc3CCN2C(=S)c2cccc(Cl)c2)cc1 (stereo not given) | 229% |
| COc1ccc(OC[C@@H]2c3ccc(OC(C)C)cc3CCN2C(=S)c2cccc(Cl)c2)cc1 | 293% |
| CCOc1ccc(OCC2c3ccc(OC(C)C)cc3CCN2C(=S)c2cccc(Cl)c2)cc1 (stereo not given) | 192% |
| COc1ccc(OC[C@H]2c3ccc(OC(C)C)cc3CCN2C(=S)c2cccc(Cl)c2)cc1 | 250% |
| COc1ccc(OC[C@H]2c3ccc(OC(C)C)cc3CCN2C(=O)c2cccc(Cl)c2)cc1 | 297% |
| COc1ccc(OC[C@@H]2c3ccc(OC(C)C)cc3CCN2C(=O)c2cccc(Cl)c2)cc1 | 267% |

Target: Glutamate NMDA receptor; Grin1/Grin2c (Rattus norvegicus, UniProt P35439+Q00961)
Assay: Positive allosteric modulation of recombinant rat GluN1/GluN2C receptor expressed in xenopus laevis oocyte assessed as potentiation of glutamate and glycine-induced current response at holding potential -40mV by two electrode voltage clamp method
Procedure, shortened: as §1

| SMILES | EC50 |
| --- | --- |
| COc1ccc(OCC2c3ccc(OC(C)C)cc3CCN2C(=S)c2cccc(F)c2)cc1 (stereo not given) | 970 nM |
| COc1ccc(OCC2c3ccc(OC(C)C)cc3CCN2C(=S)c2cccc(Cl)c2)cc1 (stereo not given) | 420 nM |
| COc1ccc(OC[C@@H]2c3ccc(OC(C)C)cc3CCN2C(=S)c2cccc(Cl)c2)cc1 | 480 nM |
| CCOc1ccc(OCC2c3ccc(OC(C)C)cc3CCN2C(=S)c2cccc(Cl)c2)cc1 (stereo not given) | 5000 nM |
| COc1ccc(OC[C@H]2c3ccc(OC(C)C)cc3CCN2C(=S)c2cccc(Cl)c2)cc1 | 1700 nM |

Test system: not listed separately
Assay: Drug metabolism in human liver microsomes assessed as UGT mediated drug metabolite formation by measuring parent compound half life at […] by LC/MS/MS analysis
Format: ADME

| SMILES | t1/2 |
| --- | --- |
| COc1ccc(OCC2c3ccc(OC(C)C)cc3CCN2C(=S)c2cccc(Cl)c2)cc1 (stereo not given) | 29 min |

Target: T3, Glutamate NMDA receptor; Grin1/Grin2c (Rattus norvegicus) (UniProt P35439+Q00961)
Assay: Positive allosteric modulation of recombinant rat GluN1/GluN2C receptor expressed in xenopus laevis oocyte assessed as compound concentration required to show two fold increase in glutamate and glycine-induced current response at holding potential -40mV by two electrode voltage clamp method

| SMILES | CD |
| --- | --- |
| COc1ccc(OCC2c3ccc(OC(C)C)cc3CCN2C(=S)c2cccc(F)c2)cc1 (stereo not given) | 2.1 µM |
| COc1ccc(OCC2c3ccc(OC(C)C)cc3CCN2C(=S)c2cccc(Cl)c2)cc1 (stereo not given) | 1.1 µM |
| COc1ccc(OC[C@@H]2c3ccc(OC(C)C)cc3CCN2C(=S)c2cccc(Cl)c2)cc1 | 0.5 µM |
| CCOc1ccc(OCC2c3ccc(OC(C)C)cc3CCN2C(=S)c2cccc(Cl)c2)cc1 (stereo not given) | 7.6 µM |
| COc1ccc(OC[C@H]2c3ccc(OC(C)C)cc3CCN2C(=S)c2cccc(Cl)c2)cc1 | 3.8 µM |
| COc1ccc(OC[C@H]2c3ccc(OC(C)C)cc3CCN2C(=O)c2cccc(Cl)c2)cc1 | 1.3 µM |
| COc1ccc(OC[C@@H]2c3ccc(OC(C)C)cc3CCN2C(=O)c2cccc(Cl)c2)cc1 | 3.5 µM |

Target: T3, Glutamate NMDA receptor; Grin1/Grin2c (Rattus norvegicus)
Assay: Positive allosteric modulation of recombinant rat GluN1/GluN2C receptor expressed in xenopus laevis oocyte assessed as potentiation of glutamate and glycine-induced current response at 30 uM at holding potential -40mV by two electrode voltage clamp method relative to control
Procedure, shortened: as §1

| SMILES | Emax |
| --- | --- |
| COc1ccc(OCC2c3ccc(OC(C)C)cc3CCN2C(=S)c2cccc(F)c2)cc1 (stereo not given) | 226% |
| COc1ccc(OCC2c3ccc(OC(C)C)cc3CCN2C(=S)c2cccc(Cl)c2)cc1 (stereo not given) | 225% |
| COc1ccc(OC[C@@H]2c3ccc(OC(C)C)cc3CCN2C(=S)c2cccc(Cl)c2)cc1 | 307% |
| CCOc1ccc(OCC2c3ccc(OC(C)C)cc3CCN2C(=S)c2cccc(Cl)c2)cc1 (stereo not given) | 278% |
| COc1ccc(OC[C@H]2c3ccc(OC(C)C)cc3CCN2C(=S)c2cccc(Cl)c2)cc1 | 253% |
| COc1ccc(OC[C@H]2c3ccc(OC(C)C)cc3CCN2C(=O)c2cccc(Cl)c2)cc1 | 252% |
| COc1ccc(OC[C@@H]2c3ccc(OC(C)C)cc3CCN2C(=O)c2cccc(Cl)c2)cc1 | 277% |

Target: T2, Glutamate NMDA receptor; Grin1/Grin2b (Rattus norvegicus)
Assay: Positive allosteric modulation of recombinant rat GluN1/GluN2B receptor expressed in xenopus laevis oocyte assessed as compound concentration required to show two fold increase in glutamate and glycine-induced current response at holding potential -40mV by two electrode voltage clamp method

| SMILES | CD |
| --- | --- |
| COc1ccc(OCC2c3ccc(OC(C)C)cc3CCN2C(=S)c2cccc(F)c2)cc1 (stereo not given) | 1.9 µM |
| COc1ccc(OCC2c3ccc(OC(C)C)cc3CCN2C(=S)c2cccc(Cl)c2)cc1 (stereo not given) | 2.6 µM |
| COc1ccc(OC[C@@H]2c3ccc(OC(C)C)cc3CCN2C(=S)c2cccc(Cl)c2)cc1 | 1.5 µM |
| COc1ccc(OC[C@@H]2c3ccc(OC(C)C)cc3CCN2C(=O)c2cccc(Cl)c2)cc1 | 3.5 µM |
